For orientation: IC50 means the midpoint of a concentration-inhibition curve.

Assay [1] concerns the target Phosphatidylinositol 4,5-bisphosphate 3-kinase catalytic subunit alpha isoform (Homo sapiens, UniProt P42336). The assay is described as follows: Inhibition of PI3Kalpha.
Assay [2] deals with T47D. In words: Antiproliferative activity against human T47D cells by MTT assay. The format is functional, cell-based. The gist of the method:
(§1)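 Human breast cancer cultures (T47D, SK-BR3, MCF-7) exposed to compound. Cell viability is read by MTT and expressed as growth IC50.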
(In general: Tetrazolium dyes change colour on reduction, which living cells bring about.)

In the next assay the test system is SK-BR-3. The assay is described as follows: Antiproliferative activity against human SKBR3 cells by MTT assay. The format is functional, cell-based. Put shortly: as §1
For another assay, the system named is MCF7. In words: Antiproliferative activity against human MCF7 cells assessed as by MTT assay. The class given is functional, cell-based. Put shortly:
as §1

The subject of assay [3] is T47D. In words: Induction of apoptosis in human T47D cells assessed as decrease in viable cells at 10 uM after 24 hrs using annexin-V FITC and PI staining by flow cytometric analysis relative to control. The format is functional. The gist of the method:
(§2)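 T47D cells treated with various compound concentrations for 24 h, then stained with Annexin V-FITC and PI and analysed by flow cytometry. Early-apoptotic cells are Annexin V-positive/PI-negative. Changes are expressed relative to untreated control.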

In assay [4] the test system is T47D. The assay is described as follows: Induction of apoptosis in human T47D cells assessed as increase in early apoptotic cells at 50 uM after 24 hrs using annexin-V FITC and PI staining by flow cytometric analysis relative to control. The format is functional. The gist of the method:
as §2
(Flow cytometry measures light scatter and fluorescence of single cells or particles in a stream.)

For assay [5], the system named is T47D. In words: Induction of apoptosis in human T47D cells assessed as increase in late apoptotic cells at 50 uM after 24 hrs using annexin-V FITC and PI staining by flow cytometric analysis relative to control. The format is functional. The gist of the method: as §2
The test system of assay [6] is T47D. In words: Induction of apoptosis in human T47D cells assessed as increase in non-viable cells at 50 uM after 24 hrs using annexin-V FITC and PI staining by flow cytometric analysis relative to control. The class given is functional. Put shortly: as §2
Assay [7] relates to T47D. In words: Induction of apoptosis in human T47D cells assessed as decrease in viable cells at 50 uM after 24 hrs using annexin-V FITC and PI staining by flow cytometric analysis relative to control. The class given is functional. The gist of the method:
as §2

Assay [8] has as its system HUVEC. In words: Antiangiogenic activity against HUVEC assessed as inhibition of tubular network formation on matrigels beds. The conditions noted are these: Homo sapiens. The class given is functional, cell-based. Put shortly: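 HUVECs plated onto Matrigel beds and treated with DMSO vehicle or compound at 0.1, 1 and 10 µM. Read-out is formation of a capillary-like tubular network, assessed from representative images.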

Assay [9] concerns HUVEC. In words: Antiangiogenic activity against HUVEC assessed as inhibition of wound-induced migration of cells to non-wounded region. The format is functional, cell-based. The conditions noted are these: Homo sapiens. The gist of the method: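 HUVEC wound-induced migration assay. Migration is quantified by counting the cells that moved beyond the reference line into the non-wounded region.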

Assay [10] concerns T47D. The assay is described as follows: Induction of apoptosis in human T47D cells assessed as increase in early apoptotic cells at 1 uM after 24 hrs using annexin-V FITC and PI staining by flow cytometric analysis relative to control. The class given is functional. The gist of the method:
as §2

In assay [11] the test system is T47D. The assay is described as follows: Induction of apoptosis in human T47D cells assessed as increase in late apoptotic cells at 1 uM after 24 hrs using annexin-V FITC and PI staining by flow cytometric analysis relative to control. The format is functional. The gist of the method: as §2
Assay [12] relates to T47D. The assay is described as follows: Induction of apoptosis in human T47D cells assessed as increase in non-viable cells at 1 uM after 24 hrs using annexin-V FITC and PI staining by flow cytometric analysis relative to control. The format is functional. Put shortly:
as §2

The subject of assay [13] is T47D. In words: Induction of apoptosis in human T47D cells assessed as decrease in viable cells at 1 uM after 24 hrs using annexin-V FITC and PI staining by flow cytometric analysis relative to control. The format is functional. The gist of the method:
as §2

The test system of assay [14] is T47D. In words: Induction of apoptosis in human T47D cells assessed as increase in early apoptotic cells at 10 uM after 24 hrs using annexin-V FITC and PI staining by flow cytometric analysis relative to control. The format is functional. The gist of the method:
as §2

In assay [15] the test system is T47D. The assay is described as follows: Induction of apoptosis in human T47D cells assessed as increase in late apoptotic cells at 10 uM after 24 hrs using annexin-V FITC and PI staining by flow cytometric analysis relative to control. The format is functional. Put shortly: as §2
Assay [16] has as its system T47D. The assay is described as follows: Induction of apoptosis in human T47D cells assessed as increase in non-viable cells at 10 uM after 24 hrs using annexin-V FITC and PI staining by flow cytometric analysis relative to control. The format is functional. The gist of the method: as §2

Sequence of Phosphatidylinositol 4,5-bisphosphate 3-kinase catalytic subunit alpha isoform (P42336 whole entry, canonical isoform): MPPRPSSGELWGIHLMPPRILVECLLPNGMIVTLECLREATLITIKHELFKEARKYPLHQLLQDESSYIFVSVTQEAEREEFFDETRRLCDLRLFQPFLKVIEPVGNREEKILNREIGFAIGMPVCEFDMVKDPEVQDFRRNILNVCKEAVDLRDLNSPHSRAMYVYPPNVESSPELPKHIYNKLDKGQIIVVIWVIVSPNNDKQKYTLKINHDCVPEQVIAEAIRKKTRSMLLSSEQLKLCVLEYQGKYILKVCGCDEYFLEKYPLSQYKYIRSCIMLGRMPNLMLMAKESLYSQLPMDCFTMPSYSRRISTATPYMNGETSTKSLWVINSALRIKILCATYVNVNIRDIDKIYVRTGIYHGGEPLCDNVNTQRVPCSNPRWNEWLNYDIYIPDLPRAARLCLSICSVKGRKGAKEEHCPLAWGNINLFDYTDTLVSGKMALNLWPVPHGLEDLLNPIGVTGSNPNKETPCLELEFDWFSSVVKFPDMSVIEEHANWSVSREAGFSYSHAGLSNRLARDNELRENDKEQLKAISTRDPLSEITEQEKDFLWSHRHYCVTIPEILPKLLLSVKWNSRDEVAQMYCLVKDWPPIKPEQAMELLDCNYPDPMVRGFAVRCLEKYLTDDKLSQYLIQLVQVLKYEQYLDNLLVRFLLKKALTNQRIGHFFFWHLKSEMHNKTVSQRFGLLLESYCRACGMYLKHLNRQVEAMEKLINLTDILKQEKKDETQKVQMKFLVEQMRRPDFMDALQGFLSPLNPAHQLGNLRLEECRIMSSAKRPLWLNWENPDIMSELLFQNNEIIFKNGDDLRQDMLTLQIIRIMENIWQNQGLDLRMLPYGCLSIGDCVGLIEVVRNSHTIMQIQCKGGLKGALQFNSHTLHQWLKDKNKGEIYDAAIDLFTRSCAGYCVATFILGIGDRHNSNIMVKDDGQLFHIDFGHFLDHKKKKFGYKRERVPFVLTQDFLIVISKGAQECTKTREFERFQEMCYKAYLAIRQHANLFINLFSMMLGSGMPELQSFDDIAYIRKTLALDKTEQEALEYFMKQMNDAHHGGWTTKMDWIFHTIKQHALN

Compound `COc1ccc(-c2c[nH]c3ncc(-c4cnc(N)c(NS(=O)(=O)c5ccc(F)cc5F)c4)cc23)cc1OC` returned an IC50 in [1] of 3 nM.

With `N#Cc1cccc(-c2c[nH]c3ncc(-c4cnc(N)c(NS(=O)(=O)N5CCOCC5)c4)cc23)c1`, the IC50 in assay [1] is 130 nM.

With `CC(=O)c1c[nH]c2ncc(-c3cncc(NS(=O)(=O)c4ccccc4)c3)cc12`, the concentration for half-maximal inhibition (IC50) in assay [1] was 620 nM.

Take `O=S(=O)(Nc1cncc(-c2cnc3[nH]cc(-c4cccnc4)c3c2)c1)c1ccccc1`: the 50% inhibitory concentration (IC50) in [1] worked out at 12 nM; in the assay with T47D [2], 3600 nM; in the assay with SK-BR-3 it was 12000 nM; in the assay on MCF7, 6800 nM.

The compound `N#Cc1cccc(-c2c[nH]c3ncc(-c4cncc(NS(=O)(=O)c5ccccc5)c4)cc23)c1` yielded an IC50 in [1] of 31 nM.

In assay [1], `O=S(=O)(Nc1cncc(-c2cnc3[nH]ccc3c2)c1)c1ccccc1` came in with an IC50 of 5200 nM.

The compound `COc1ccc(-c2c[nH]c3ncc(-c4cccc(NS(=O)(=O)c5ccccc5)c4)cc23)cc1OC` came in with an IC50 in assay [1] of 1600 nM.

In [1], `COc1ccc(-c2c[nH]c3ncc(-c4cncc(N)c4)cc23)cc1OC` returned an IC50 of 460 nM.

`CC(=O)c1c[nH]c2ncc(-c3cnc(N)c(NS(=O)(=O)N4CCOCC4)c3)cc12` yielded an IC50 in assay [1] of 730 nM.

As to `COc1ccc(-c2c[nH]c3ncc(-c4cncc(NS(=O)(=O)c5ccccc5)c4)cc23)cc1OC`, the 50% inhibitory concentration (IC50) worked out at 12 nM in assay [1], 8500 nM in the assay on T47D [2] and 22000 nM in the assay with SK-BR-3.

The compound `CS(=O)(=O)Nc1cccc(-c2c[nH]c3ncc(-c4cncc(NS(=O)(=O)c5ccccc5)c4)cc23)c1` came in with an IC50 in [1] of 950 nM.

Consider `N#Cc1cccc(-c2c[nH]c3ncc(-c4cncc(NS(=O)(=O)c5ccc(F)cc5F)c4)cc23)c1`, for which inhibition in [1] was half-maximal at 27 nM (IC50).

Regarding `COc1ccc(-c2c[nH]c3ncc(-c4cnc(N)c(NS(=O)(=O)N5CCOCC5)c4)cc23)cc1OC`, the Activity is 90.61% in the assay on T47D [3]; 28.24% in the assay with T47D [4]; 47.5% in the assay on T47D [5]; 7.32% in the assay on T47D [6]; 19.64% in the assay with T47D [7]; “Dose-dependent effect” in the assay on HUVEC [8]. The Activity result with HUVEC [9] is “Dose-dependent effect”; in the assay on T47D [10], 1.56%; in the assay with T47D [11] it was 3.04%; in the assay with T47D [12], 0.96%; in the assay with T47D [13], 94.44%; in the assay on T47D [14], 1.52%. The values for the Activity in the assay on T47D [15] and in the assay on T47D [16] were 4.98% and 2.86%, respectively. Besides, the values for the IC50 in the assay on T47D [2] and in the assay with SK-BR-3 were 700 nM and 3700 nM, respectively.

For the origin of these results see ChEMBL document CHEMBL1287774, “Discovery of new azaindole-based PI3Kα inhibitors: apoptotic and antiangiogenic effect on cancer cells” (Bioorg Med Chem Lett, 2010).
